ChEMBL document CHEMBL4513216, “Probing the Open Global Health Chemical Diversity Library for Multistage-Active Starting Points for Next-Generation Antimalarials” (ACS Infect Dis, 2020)

Assay: Toxicity liver stage against HepG2, at 10uM
Type: cell-based
Set-up: test concentration 10 uM, cell line HepG2-A16-CD81EGFP
Details: human, HepG2-A16-CD81EGFP cells; read-out: INHIBITION
Summary of the method: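 Uninfected HepG2-A16-CD81EGFP cells, 3 × 10^3 per well, 1536-well, plated on prespotted compound at 10 μM final, parasite-free screening media added to match infected plates; puromycin 10 μM positive, DMSO 0.5% negative; run in parallel with 48 h PbLuc assay at 37 °C, 5% CO2; viability by CellTiter-Glo luminescence, normalized to controls.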

SMILES | cytotoxicity at 10 µM [%]
COCC(=O)N1CCC2(COCc3cnc(N4CCOCC4)nc32)C1 (stereo not drawn) | -65
Cc1ccsc1[C@@H]1CCN(C(=O)c2cc3ccccc3[nH]2)C[C@H]1O | 29
Cc1nc(C)c(C(=O)NCCNc2ncccc2C#N)s1 | -1.5
Cc1ccccc1C(O)c1ccncc1 (stereo not drawn) | -4.84
CCOc1ncccc1CNC(=O)c1cc(C)on1 | -19
CSc1cc2c(cc1NC(=O)N(C)Cc1ccncc1)OCCO2 | 11.4
OCCC1CCN(c2ccnc3ccsc23)C1 (stereo not drawn) | 2.35
Clc1ccc(CNc2ccc(Cl)cn2)cc1 | 6.96
CCN1CCOCC2(CCCN(C(=O)c3conc3C)C2)C1 (stereo not drawn) | 2.82
C[C@@H]1CN(c2nc3c(cc2C(N)=O)CCC3)C[C@]1(C)O | -0.112
CO[C@@H]1CN(S(=O)(=O)c2cn(C)cn2)[C@@H]2CCCO[C@@H]21 | -125
Cc1ccc(-c2cc(C)nc(C3CCCN3S(C)(=O)=O)n2)cc1 (stereo not drawn) | -8.27
O=S1(=O)COCCN1CCOc1ccccc1 | 5.1
CCCNC(=O)CCNC(=O)N1CCc2c(F)ccc(F)c2C1 | -9.91
Cc1cc(CN2Cc3ccccc3CC2c2nnc(C)o2)on1 (stereo not drawn) | -0.962
CCCN(CCC)c1ncc(S(=O)(=O)c2ccc(OC)cc2)c(N)n1 | 7.79
CCCS(=O)(=O)CCN1CCN(c2cc(F)ccc2F)CC1 | -10
CC(C)c1cc(NC(=O)CN2CCCC2Cn2cccn2)on1 (stereo not drawn) | -8.35
CCOCc1cnc2n1CCN(C(=O)c1ccoc1C)C2C (stereo not drawn) | -98.3
CC(C)n1cc(CN2CCCN(C(=O)c3cccn3C)CC2)cn1 | 1.51
Cc1cccc(NC(=O)[C@@H]2CCCN2CC(=O)Nc2ccccc2)n1 | 2.45
CN1CCCC(c2ccnc(C(=O)NCC3CC3)c2)C1 (stereo not drawn) | 3.89
c1cnn(CC2CCCCN2Cc2noc(C3CC3)n2)c1 (stereo not drawn) | -3.48

SMILES | cytotoxicity at 10 µM [%]
COc1cc(-n2cccc2)c(Cl)cc1C(N)=O | -10.4
CS(=O)(=O)N1CCc2ccc(=O)n(CC3CC3)c2CC1 | 7.25
O=C(C1CCCCC1)N1CCC(n2nc(-c3ccco3)ccc2=O)CC1 | -16.6
O=C(c1cc2c(F)cccc2[nH]1)N1CCC(Nc2cccnn2)CC1 | -19.3
COCCN(CC(C)C)C(=O)c1cccc(Nc2cnccn2)c1 | -9.59
CCCNC(=O)N1CCc2ccc(S(=O)(=O)N3CCOCC3)cc2C1 | -2.56
Clc1cccnc1OC1CCNCC1 | -10.9
Cc1cc(-c2cnc(N3CCCC3)nc2C(C)C)on1 | 5.14
CC1=C[C@@H](CN2CCCC2)[C@H](C(C)C)C[C@H]1Cc1nnc(C)o1 | 2.47
OC1(CNCCc2nc3c(s2)CCCC3)CNCCOC1 (stereo not drawn) | 17.4
COCC1Cn2nnc(-c3cnn(C)c3)c2CN1Cc1ccsc1 (stereo not drawn) | 2.11
CCn1nc2c(cc1=O)CN(Cc1nc(-c3ccco3)no1)CC2 | -3.34
Cc1noc(-c2ccc(N3CCC[C@H]3CO)nc2)n1 | 1.48
CCNc1cc2c(nn1)CCN(C(=O)C1CCc3ccccc31)C2 (stereo not drawn) | 0.169
O=C(Cc1cn2ccccc2n1)N1CCCC(n2ccnc2)C1 (stereo not drawn) | -22.4
Cc1cc(C(=O)NCC(O)c2c(Cl)cccc2Cl)nn1C (stereo not drawn) | -9.38
O=C(Cn1cc(NC(=O)c2ccc(F)cc2F)cn1)NC1CCCC1 | -0.561
CCOC(=O)[C@]12CCCN(Cc3ccco3)C[C@H]1CN(S(C)(=O)=O)C2 | 6.86
Cc1cc(C)n(CCCN(C)C(=O)[C@H]2CCCO2)n1 | -13.2
Nc1nc(CN2CCCC2Cn2cncn2)nc2ccccc12 (stereo not drawn) | -11.7
Cc1noc(C)c1CN(C)Cc1csc(-c2ccc(C(C)C)cc2)n1 | 54.8
CN(Cc1cnn(C)c1)C(=O)C1COc2ccccc2C1 (stereo not drawn) | 0.583
Cc1csc(Nc2nccnc2C2CCCN2S(C)(=O)=O)n1 (stereo not drawn) | -3.69

SMILES | cytotoxicity at 10 µM [%]
Cc1ccccc1-n1cnc(Cl)c1CO | 8.48
CSCc1nc(CCNC(=O)C2CCCN(C(C)=O)C2)cs1 (stereo not drawn) | -4.84
CC(=O)NCCCC(=O)N1CCc2[nH]c(-c3ccccc3)nc2C1 | -3.73
Cc1ccccc1CN1CC[C@H](c2nnc(-c3cncn3C)o2)C1 | 5.08
O=C(Cn1ncc2c(c1=O)CCCC2)Nc1cccc2[nH]ccc12 | 3.16
COc1ccc(N2CCC(N(C)C(=O)Nc3ccncc3)CC2)cc1 | 3.12
O=C([C@@H]1CC[C@@H]2[C@@H](CCN2c2ncccn2)O1)N1CCCO1 | 8.79
CS(=O)(=O)NCC1CCCCN1C(=O)c1cccc(C(F)(F)F)c1 (stereo not drawn) | -2.02
Cc1noc(C)c1CN1Cc2cn(C)nc2C(COCC2CC2)C1 (stereo not drawn) | -73
COc1ncccc1NC(=O)N1CCC(c2ccc(O)cc2)CC1 | 4.87
O=c1ccc2c(n1CCN1CCCC1)CCN(c1ncccn1)CC2 | 8.33
O=C(CN1CCC(c2nnc(C(F)(F)F)o2)CC1)Nc1cccnc1 | -2.46
COC[C@@]12CCO[C@@H]1CCN(C(=O)c1ccc(F)c(F)c1)C2 | -2.59
CC(C)(C)NC(=O)C[C@@H]1CCNC[C@@H]1Cc1cc(C(C)(C)C)on1 | 4.37
COc1cc(NC(=O)C2CC(=O)N(c3cccc(F)c3)C2)ncn1 (stereo not drawn) | -1.73
CN(C)S(=O)(=O)c1csc(C(=O)N2CCSCC2)c1 | -51.6
CCC(CNS(C)(=O)=O)Oc1ccccc1F (stereo not drawn) | -6
c1csc(CN2CCn3c(Cn4cncn4)cnc3C2)n1 | -5.97
CC(=O)N1CCC(c2n[nH]c3nccnc23)CC1 | -8.69
O=C(Cc1ccc(F)cc1)NS(=O)(=O)c1ccc(F)c(F)c1 | -9.07
COc1ccc(NC(=O)Cn2nc(C)c(C)cc2=O)c(OC)c1 | -3.62
O=S(=O)(c1ccc(Cl)cc1)N1CCC(OCc2ccccn2)C1 (stereo not drawn) | 1.48
CCN(CC)S(=O)(=O)N1CCCN(CC2CCCO2)CC1 (stereo not drawn) | 5.69

SMILES | cytotoxicity at 10 µM [%]
c1cnc(N2C[C@H]3CCN(CCN4CCCC4)C[C@H]3C2)cn1 | -114
COC(=O)CNC(=O)c1cc(-c2ccccc2)nc2ncnn12 | -5.07
COCCNC(=O)C1CN(Cc2csc(C)n2)Cc2ccnn2C1 (stereo not drawn) | -74.2
CCn1c(CC2CCN(C(=O)c3cc(C(C)C)n[nH]3)CC2)n[nH]c1=O | -44.4
CCCn1nnnc1CSc1nccn1CC | -5.15
CSc1ccc(CN(CCO)C(=O)CCOc2ccccc2)cc1 | 2.08
O=C(NC[C@]1(O)CN(Cc2ccccc2F)C[C@H]1O)c1cscn1 | -12
O=C(C(c1ccccc1)S(=O)(=O)c1ccccc1)N1CCCCC1 (stereo not drawn) | -6.01
CCc1cnc(N2CC[C@H]3[C@@H]2CCC(=O)N3c2ccccc2)nc1 | -6.18
CCc1cc(N[C@@H](CO)C(N)=O)n2nc(C)c(C)c2n1 | -13.4
CN(C)C(=O)c1cnc2n1CCN(Cc1cccnc1)C2 | -67
N#Cc1cccc(CNc2ccc(F)cc2OCCO)c1 | -2.03
O=C(c1ccco1)N1CCC12CCN(c1ncc(F)cn1)CC2 | -1.3
CCOC(=O)C1CCCCN1Cc1c[nH]nc1-c1cc2ccccc2o1 (stereo not drawn) | 4.8
CC(=O)Nc1nc(C(=O)NC(C)c2ccc3c(c2)OCCO3)cs1 (stereo not drawn) | 0.409
Cc1ccc(CN2CC[C@H](c3nc4cccc(C(N)=O)c4[nH]3)C2)cc1 | 35.1
CCCc1cc(=O)n(CC(N)=O)c(-n2nc(C)cc2C)n1 | 0.097
CC(O)CCN(C)c1nc2ccccc2c(=O)[nH]1 (stereo not drawn) | 12.6
CCN(CC)c1ncc(CNC2CCc3ncnn3C2)s1 (stereo not drawn) | -1.06
CCCS(=O)(=O)N1CCC2(CC1)CN(c1ccccn1)CCO2 | 6.66
Cc1cn2cc(C(=O)NC3CCCN(c4ncccn4)C3)ccc2n1 (stereo not drawn) | 12.1
Cc1nc(C)n(CCNC(=O)C2(C)CC(c3ccccc3)=NO2)n1 (stereo not drawn) | 7.92
CCn1nc(-c2ccccc2F)ccc1=O | 12.9

SMILES | cytotoxicity at 10 µM [%]
CNC(=O)c1cccnc1NCc1ccc(-n2cccn2)cc1 | 14.1
CCn1cnnc1CCNc1nc(C)cc(C)c1C#N | 2.56
CCn1ccnc1CNCC1CCCN1c1cc(NC)ncn1 (stereo not drawn) | 3.37
O=C(NC[C@]1(O)CN(Cc2ccccc2F)C[C@H]1O)c1ccccn1 | 1.15
c1cc(-c2c[nH]c([C@@H]3COCCN3Cc3csnn3)n2)ccn1 | 3.07
CN(C)C(=O)COC1COC2(CCN(c3cccc(F)c3)CC2)C1 (stereo not drawn) | -66
Cc1ccccc1CNC(=O)N1CCC(n2cncn2)CC1 | 2.54
CO[C@@]1(C)C[C@@H](O)C12CCN(C(=O)c1ccccc1C(C)=O)CC2 | 3.51
Cc1nnc(SC2CCc3ccccc3NC2=O)o1 (stereo not drawn) | 1.35
O=C(c1sccc1-n1cnnn1)N1CCCCC1 | 6.56
Cc1cnc(C(=O)NCc2ccnc(N(C)C)c2)cn1 | -1.07
Cn1cccc1C(=O)N[C@@H]1CN(Cc2ccsc2)[C@@H]2COC[C@@H]21 | 9.9
CSc1c(CC(=O)O)n(C)c2ccccc12 | 3.79
CCOc1ccc(CN2CC[C@@](C)(O)[C@@H](Cc3ccccc3)C2)cn1 | -2.02
CCCc1cnc(C)nc1N1CCC2(CC1)CNC(=O)O2 | 44.6
COc1ccc(CN(C)CCS(=O)(=O)c2ccc(Cl)cc2)cc1OC | 2.68
O=C(CC(SC1CCCCC1)C(=O)O)c1ccc(Cl)cc1 (stereo not drawn) | 3.16
Cc1cccc(N2CCCC3(C2)CN(S(C)(=O)=O)CCO3)c1 (stereo not drawn) | 10.2
COc1nn(C)cc1C(=O)NCC(=O)NCc1ccccn1 | -3.56
Cc1nccn1-c1ncccc1CNC(=O)c1ccc(O)nc1 | -7.55
Cc1c(C(=O)N2CCN(c3ccccn3)CC2)n(C)c2ccc(Cl)cc12 | 3.95
